We go through seven molecules from PMC3188669 (Journal of medicinal chemistry, 2011).

Data set [1] concerns human basal cell carcinoma (BCC1) cells. The experiment in a line: PS uptake, retention and subcellular localization in BCC1 cells. In kind it is cell-based. The note with it: for lowering of cellular uptake relative to PS 4: 30 min, 200 nM PS; for lowering of cellular uptake relative to PS 4 / subcellular localization after 30 min incubation: serum-free DMEM. Summed up:
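Subconfluent BCC1 cells grown in DMEM with 10% FCS were washed twice in serum-free DMEM. They were incubated with test compound in DMEM with or without 10% FCS: 30 min serum-free at 0.2 μM or 3.2 μM, or 24 h at 3.2 μM. Cells were washed and imaged at 640X under phase contrast and fluorescence (Ex 410/40, Em 675/750 nm). Redistribution was imaged again after 4 h in compound- and serum-free DMEM.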

The subject of another data set is STAT3. The experiment in a line: Light-mediated photoreaction in BCC1 cells. The note with it: 2 h PS, 665 nm, 3 J/cm^2. In kind it is cell-based, human. Summed up:
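Subconfluent BCC1 cells were incubated 2 h in serum-free DMEM with 2-fold serial dilutions of test compound and then washed. They were irradiated in serum-free medium at 37°C with 665 nm dye-laser light for 9 min and extracted immediately. Cell PS was measured by extract fluorescence (Ex 415, Em 667 nm). RIPA lysates (20 μg) were immunoblotted for STAT3, EGFR, p38 and P-p38 with ECL detection. STAT3 crosslinking was expressed as % monomer converted to dimer form I.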

Data set [2] deals with Colon26 cells. Nature of the data set: In vitro photosensitizing efficacy, MTT assay. In kind it is cell-based, mouse. The settings on record: 24 h incubation, variable light doses; for in vitro efficacy (PS 4, 12, 23): Colon26, 0.0625 μM. The method in brief:
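Colon26 cells were seeded at 3 × 10³ cells/well in RPMI with 10% FCS and left overnight. Test compound was added for 24 h at 37°C in the dark, then replaced with drug-free complete medium. Cells were irradiated at 0–4 J/cm² at the compound's absorption peak (660–674 nm), 3.2 mW/cm², using an argon-pumped dye laser. After 48 h in the dark, MTT was added for the last 4 h and formazan was dissolved in DMSO. A570 was read. Survival was plotted against light dose; 4 wells, 3 independent repeats.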
Background: Tetrazolium assays rely on reduction of a dye to a coloured formazan, in cell work by metabolically active cells.

For data set [3], the system named is Colon26 cells. Nature of the data set: PS uptake by Colon26 cells, flow cytometry. The note with it: 24 h post incubation. The data set is classed as cell-based, mouse. Summed up: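 Colon26 cells were seeded at 0.33 × 10⁶/well and left overnight. Test compound was added at 100, 200, 400 or 800 nM in triplicate at 37°C, with compound-free wells for autofluorescence. Cells were trypsinised, neutralised in cold medium with 2% FCS, spun at 500 g for 5 min at 4°C, and resuspended in cold PBS/2% FCS on ice in the dark. Flow cytometry used Ex 633 nm and Em 730±45 nm, 10,000 events; mean fluorescence of triplicates minus autofluorescence.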
(In general: In flow cytometry, cells or beads pass a laser one at a time.)

For data set [4], the system named is Colon26 tumors. The experiment in a line: PET imaging and biodistribution in BALB/c mice bearing Colon26 tumors. The data set is classed as in vivo. The settings on record: for time post injection giving the best imaging contrast: PET.
Data set [5] deals with Colon26 tumors. Nature of the data set: In vivo optical fluorescence imaging in BALB/c mice bearing Colon26 tumors. The note with it: for tumor versus skin fluorescence after tumor removal: 1 μmol/kg, 24 h post injection. The method in brief: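 Colon26 cells (1×10⁶ in 50 μL serum-free RPMI) were injected subcutaneously into the right posterior axilla and grown to 4–5 mm. Hair was removed the day before dosing. Mice were imaged under ip ketamine/xylazine with 540/40 nm illumination and a long-pass filter for 667/676 nm emission, and autofluorescence was removed by spectral unmixing. Tumor ROI was 20 mm, mean ± SD of 3 mice. After imaging, the tumor was excised and the skin flap imaged.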

The test system of data set [6] is Colon26 tumors. The experiment in a line: In vivo PDT efficacy in BALB/c mice bearing Colon26 tumors. The note with it: 1.0 μmol/kg, light 128 J/cm^2, 14 mW/cm^2 at 24 h post injection, 10 mice/group. Summed up:
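Hair around the subcutaneous tumor was removed. At 4–5 mm diameter, mice received test compound at 1 μmol/kg. At 24 h, unanaesthetised mice restrained in holders were irradiated at 660–674 nm according to compound, with power monitored throughout. Mice were checked daily and volume was calculated as L×W²/2. Cure meant no palpable tumor by day 60–90; mice were euthanised at 400 mm³.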

Regarding `CCC1=C(C)c2cc3[nH]c(cc4nc(c5c6[nH]c(cc1n2)c(C)c6C(=O)C5)C(CCC(=O)OC)[C@@H]4C)c(C)c3C(C)OCc1cccc(I)c1` (stereo partly drawn) [PS 1, Methyl 3-devinyl-3-{1′-(m-iodobenzyoxy)-ethyl}pyropheophoride-a], in data set [1] (3.2 μM PS 1 or 0.2 μM PS 4), the “subcellular localization after subsequent 4 h incubation in PS-free medium” value is recorded as “lysosomal compartment”. Besides, in data set [1], the “lowering of cellular uptake relative to PS 4” value is listed as above 100 fold and the “subcellular localization after 30 min incubation” value was “mitochondrial compartment”. In addition, the “fluorescence (uptake) in presence of 10% fetal calf serum” value in data set [1] (data not shown) is reported as ~ 5 fold lower. Moreover, in the data set on STAT3, the “photoreaction quantifiable by the biochemical markers” value is reported as “ineffective”.
Take `CCC1=C(C)c2cc3[nH]c(cc4nc(c5c6[nH]c(cc1n2)c(C)c6C(=O)C5)C(CCC(=O)O)[C@@H]4C)c(C)c3C(C)OCc1cccc(I)c1` (stereo partly drawn) [PS 4, 3-devinyl-3-{1′-(m-iodobenzyoxy)-ethyl} pyropheophoride-a]: the “subcellular localization after 30 min incubation” value in data set [1] is “mitochondrial compartment”. Moreover, the “in vitro efficacy (PS 4, 12, 23)” value in the data set on Colon26 cells [2] is on record as “comparable in vitro efficacy”. The “relative PDT efficacy in vitro (PS 1, 4, 7)” value in the data set with Colon26 cells [2] (Colon26, 0.3 μM) is “most effective”. Also, the “PS uptake by Colon26 cells (rank order)” value in the data set with Colon26 cells [3] is given as “PS 4 ≥ 23 > 12”. For the same molecule, the “time post injection giving the best imaging contrast” value with Colon26 tumors [4] (BALB/c mice, Colon26 tumor) amounted to 72 h. Also, the “tumor versus skin fluorescence after tumor removal” value with Colon26 tumors [5] is “tumor avid”.
With `CCC1=C(C)c2cc3[nH]c(cc4nc(c5c6[nH]c(cc1n2)c(C)c6C(=O)C5)C(CCC(=O)O)[C@@H]4C)c(C)c3C(C)OCc1cccc([124I])c1` (stereo partly drawn) [PS 6], in the data set with Colon26 tumors [4] (24, 48 and 72 h post injection), the “tumor uptake (PET)” value is recorded as “significant tumor uptake”. Also, in the data set with Colon26 tumors [4] (BALB/c mice, Colon26 tumor), the “time of maximum tumor uptake post injection” value was found to be 24 h and the “time post injection giving the best imaging contrast” value is reported as 72 h.
For the molecule `CC[C@H]1c2cc3[nH]c4c(c5nc(cc6[nH]c(cc(n2)[C@@H]1C)c(C(C)OCc1cccc(I)c1)c6C)C(C)=C5CCC(=O)O)CC(=O)c4c3C` (stereo partly drawn) [PS 23, 3-deacetyl-3-(1′-m-iodobenzyloxyethyl)-7,8-dihydrophylloerythrin], the “lowering of cellular uptake relative to PS 4” value in data set [1] is given as 2 fold. The “in vitro efficacy (PS 4, 12, 23)” value in the data set on Colon26 cells [2] is “comparable in vitro efficacy”. Moreover, the “PS uptake by Colon26 cells (rank order)” value in the data set with Colon26 cells [3] is “PS 4 ≥ 23 > 12”. In addition, the “tumor versus skin fluorescence after tumor removal” value in the data set with Colon26 tumors [5] is given as “tumor avid”.
As to `CC[C@H]1c2cc3[nH]c4c(c5nc(cc6[nH]c(cc(n2)[C@@H]1C)c(C(C)OCc1cccc([124I])c1)c6C)C(C)=C5CCC(=O)O)CC(=O)c4c3C` (stereo partly drawn) [PS 27], in the data set with Colon26 tumors [4] (BALB/c mice, Colon26 tumor), the “time post injection giving the best imaging contrast” value is given as 72 h.
Take “Peglate 3-devinyl-3-{1′-(m-iodobenzyoxy)ethyl}pyropheophoride-a [PS 7]”: the “cellular uptake in presence of serum proteins versus serum-free” value in data set [1] (3.2 μM, 24 h, 10% fetal calf serum) is given as “several-fold higher”. Besides, the “subcellular localization after 24 h incubation” value in data set [1] (3.2 μM, regardless of the incubation conditions) is “endosomal/lysosomal compartment”. For the same molecule, in data set [1], the “lowering of cellular uptake relative to PS 4” value is listed as above 100 fold. In the data set with STAT3, the “photoreaction quantifiable by the biochemical markers” value was “ineffective”. The “tumor cure (tumor-free on day 60), first series (Fig. 7A)” value in the data set with Colon26 tumors [6] is reported as “ineffective”.
As to `CCc1c(C)c2cc3nc(c4c5[nH]c(cc6nc(cc1[nH]2)C(C)=C6C(C)OCc1cccc(I)c1)c(C)c5C(=O)C4)[C@@H](CCC(=O)O)[C@@H]3C` (stereo partly drawn) [PS 12, 3-devinyl-3-ethyl-8-{1′-(m-iodobenzyoxy)-ethyl}-pyropheophoride-a], in the data set on Colon26 cells [2], the “in vitro efficacy (PS 4, 12, 23)” value is given as “comparable in vitro efficacy”. Also, the “PS uptake by Colon26 cells (rank order)” value in the data set with Colon26 cells [3] is on record as “PS 4 ≥ 23 > 12”. In the data set with Colon26 tumors [5] (1.0 μmol/kg i.v., 24, 48 and 72 h post-injection, 3 mice/group), the “tumor uptake by fluorescence imaging” value is on record as “lower tumor uptake”.
